Published values gathered from unrelated publications.
Protocols differ between the studies behind these lines.
Target: Tyrosine-protein kinase BTK (BTK, Homo sapiens, UniProt Q06187)

CNCc1ccc(-c2cc(-c3nc(-c4ccc(S(=O)(=O)C(C)C)cc4)cnc3N)on2)cc1 — inhibition (enzyme activity, inhibitor; 0.4 µM): 4%
CNC(=O)c1cc(Oc2ccc(NC(=O)Nc3ccc(Cl)c(C(F)(F)F)c3)cc2)ccn1 — inhibition (enzyme activity, inhibitor; 10 µM): 43%
COc1cc2ncnc(Nc3ccc(Oc4ccccc4)c(C)c3C)c2cc1OC — inhibition (enzyme activity, inhibitor; 1 µM): 33%
CNc1cccc2cc(C(=O)Nc3ccc(C(=O)O)cc3)c(=O)[nH]c12 — inhibition (enzyme activity, inhibitor; 10 µM): 2.1%
CN(C)C1CCN(CC#Cc2nn(C3CCCC3)c3nc(NCc4ccccc4)ncc23)C1 (stereo not shown) — inhibition (enzyme activity, inhibitor, FRET; 10 µM): 22%
CC/C(=N\NC(=O)NCc1cccc(O)c1)c1ccc(O)c(C)c1O — inhibition (enzyme activity, inhibitor; 0.1 µM): -0.2%
CNC(=O)c1cc2c(Oc3ccc(NC(=O)C4(C(=O)Nc5ccc(F)cc5)CC4)cc3)ccnc2cc1OC — inhibition (enzyme activity, inhibitor, radiometric; 1 µM): 94%
CS(=O)(=O)Nc1cccc(-c2csc(NC(=O)CSc3nc4nccnc4c(=O)n3CCc3ccccc3)n2)c1 — inhibition (enzyme activity, inhibitor; 10 µM): 3%
Cc1ccc(Nc2nccc(N(C)c3ccc4c(C)n(C)nc4c3)n2)cc1S(N)(=O)=O — inhibition (enzyme activity, inhibitor; 0.3 µM): 12%
COc1ccc(F)cc1C(=O)NCc1ccc(-c2nn([C@@H](C)C(F)(F)F)c(N)c2C(N)=O)cc1 — inhibition (enzyme activity, inhibitor, radiometric; 0.1 µM): 97%
CN(c1ncccc1CNc1nc(Nc2ccc3c(c2)CC(=O)N3)ncc1C(F)(F)F)S(C)(=O)=O — inhibition (enzyme activity, inhibitor; 1 µM): 65%
CCN(CC)CCNC(=O)c1c(C)[nH]c(/C=C2\C(=O)Nc3ccc(F)cc32)c1C — inhibition (binding, competition with immobilised ligand; 0.1 µM): 91.3%
CCN(CC)CCNC(=O)c1c(C)[nH]c(/C=C2\C(=O)Nc3ccc(F)cc32)c1C — inhibition (enzyme activity, inhibitor; 0.3 µM): 16%
